NPY2 pot ag: potentiators or agonists of human neuropeptide Y receptor Y2. P49146. cells expressing NPY-Y2, potentiator/agonist read-out. activation, % at 3.6 µM. hit rate 0.45% among 220,000. AID 1359; in the data active = activation above about 27%;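 also: cells stimulated with NPY near EC25 plus isoproterenol at EC100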
Target sequence (P49146 whole entry, looked up): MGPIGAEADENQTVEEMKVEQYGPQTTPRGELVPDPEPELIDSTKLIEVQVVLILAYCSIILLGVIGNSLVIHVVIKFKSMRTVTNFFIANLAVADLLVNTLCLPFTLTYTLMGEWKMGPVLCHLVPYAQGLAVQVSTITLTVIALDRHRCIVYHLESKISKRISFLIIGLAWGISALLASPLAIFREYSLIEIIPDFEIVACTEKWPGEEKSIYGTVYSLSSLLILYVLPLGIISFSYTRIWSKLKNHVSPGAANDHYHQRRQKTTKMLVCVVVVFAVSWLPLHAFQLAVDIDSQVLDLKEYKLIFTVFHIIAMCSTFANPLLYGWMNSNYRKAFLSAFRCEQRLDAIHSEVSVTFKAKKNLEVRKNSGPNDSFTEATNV
S1P4 ag: agonists of human S1P4 receptor. S1P4-expressing cell line, agonist reporter assay. hit rate 0.35% among 220,000. activation, % at 4.98 µM. O95977; in the data active = activation above about 11%
NPY-Y2 antag: antagonists of human neuropeptide Y receptor Y2 | NPY-Y2 expressing cells, antagonist mode | inhibition, % at 2.7 µM | hit rate 0.99% among 140,000 | AID 793; in the data active = inhibition above about 17%
NPY-Y1 PAM-ag: potentiates or activates human NPY-Y1 receptor. hit rate 0.37% among 220,000. NPY-Y1 expressing cells, potentiator/agonist activation. P25929. activation, % at 3.6 µM; in the data active = activation above about 33%, passing the limit was not always enough;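 also: cells stimulated with NPY at EC10 then isoproterenol at EC100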
S1P4 antag: blocks the human S1P4 receptor. O95977. S1P4-expressing cells, antagonist mode, reporter read-out. inhibition, % at 4.98 µM. hit rate 0.26% among 220,000. AID 1510; in the data active = inhibition above about 29%
NPY-Y1 antag: NPY-Y1 (human) receptor antagonism; P25929; HEK293-CNG Y1 cells, membrane potential fluorescence; NPY at EC95, then isoproterenol; inhibition, % at 3.6 µM; hit rate 1% among 200,000; AID 1040;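 active = inhibition above the campaign mean inhibition of all tested compounds plus 3 SD, cut at about 20% in these data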
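Material: HEK293 Y1/CNG channel cell line | Also added: NPY (25 nM), isoproterenol (1 µM), Ro 20-1724 (25 µM) | Compound: One concentration, 3.6 µM, in 0.4% DMSO | Schedule: 3 h dye uptake, 1 h room-temperature compound, 45 min post-isoproterenol | Signal: Membrane-potential fluorescent dye readout | Read-out: % inhibition of NPY effect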
NPY-Y1 pot conf: human NPY-Y1 potentiation or agonism, confirmation. hit rate 20% among 280. AID 1546. shares compounds with NPY-Y1 PAM-ag. cell-based NPY-Y1 potentiator/agonist assay. activation, % at 3.6 µM; in the data active = activation above about 45%;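 also: cells challenged with NPY at its EC10 plus isoproterenol stimulus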
NPY-Y2 counter: potentiates or activates NPY-Y2, counter-screen for NPY-Y1 hits; shares compounds with NPY-Y1 PAM-ag; HEK293-CNG cells, membrane-potential fluorescence (FLIPR), 1536-well; activation, % at 3.6 µM; hit rate 20% among 280; in the data active = activation above about 33%
NPY-Y1 ag: counter-screen for NPY-Y1 potentiators: agonists of human NPY-Y1. activation, % at 3.6 µM. HEK293 Y1-CNGC, membrane potential fluorescence, agonist mode. hit rate 50% among 280. shares compounds with NPY-Y1 PAM-ag;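 active = percent activation above the mean of DMSO-only control wells plus 3 SD of those wells, cut at about 18% in these data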;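 also: cells challenged with isoproterenol plus Ro 20-1724 with no NPY in test wells; Y1 agonism lowers isoproterenol-driven cAMP and reduces probe fluorescence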
NPY-Y2 agonist: human NPY-Y2 agonism as NPY-Y1 counter-screen; shares compounds with NPY-Y1 PAM-ag; hit rate 67% among 280; activation, % at 3.6 µM; HEK293 Y2-CNGC, membrane potential fluorescence, agonist mode;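 active = activation above the solvent-only control wells' mean plus 3 SD, cut at about 11% in these data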;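 also: agonism lowers cAMP so well fluorescence drops in active wells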
CNGC counter: counter-screen for NPY-Y1 potentiators or agonists: CNG channel inhibitors | shares compounds with NPY-Y1 PAM-ag | HEK293-CNG parental, isoproterenol cAMP, membrane potential fluorescence | inhibition, % at 3.6 µM | hit rate 42% among 280;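 active = inhibition above the mean of stimulated solvent-only control wells plus 3 SD, cut at about 22% in these data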
Numbers stand for hits; - = inactive; . = not tested or not shown. Most compounds without a hit are left out; they make up all but 2.4% or so of the library.

SMILES	NPY2 pot ag	S1P4 ag	NPY-Y2 antag	NPY-Y1 PAM-ag	S1P4 antag	NPY-Y1 antag	NPY-Y1 pot conf	NPY-Y2 counter	NPY-Y1 ag	NPY-Y2 agonist	CNGC counter
CCCCn1c(SCC(=O)O)nc2ccccc21	-	-	-	-	-	-	.	.	.	.	.
CC1CCN(CC(O)COC2CC(C)CCC2C(C)C)CC1 (configuration not stated)	-	-	.	41.3	-	-	-	-	-	15.7	-
CC(C)(C)Nc1scc(-c2ccccc2)[n+]1-c1ccccc1	-	-	.	-	-	-	.	.	.	.	.
Cc1ccc(S(=O)(=O)N2CCOCC2)cc1NC(=O)COC(=O)c1ccc(OCc2c(C)noc2C)cc1	-	-	-	-	-	-	.	.	.	.	.
CC(C)(C)CC(C)(C)c1ccc(O)c(CN2CCN(CCC#N)CC2)c1	-	-	-	-	-	-	.	.	.	.	.
COc1nccnc1NS(=O)(=O)c1ccc(NS(=O)(=O)c2ccc(NC(C)=O)cc2)cc1	-	-	-	81.1	-	-	-	-	-	-	-
CCO/C=C1/C(=O)N(C)C(=O)c2cc(OC)ccc21	-	-	-	-	-	-	.	.	.	.	.
Cn1cc([N+](=O)[O-])c(C(=O)Nc2ccc(C(=O)N3CCCCC3)cc2)n1	-	-	-	-	-	-	.	.	.	.	.
CC(OC(=O)C1CCCCC1)C(=O)Nc1cccc(Cl)c1 (configuration not stated)	-	-	.	-	-	-	.	.	.	.	.
Cc1ccc(O)c(N=Nc2ccc(S(=O)(=O)N3CCCC3)cc2)c1	-	-	.	45.0	-	.	45.1	-	29.9	42.3	27.0
CC(C)Cc1nc2oc3c(Cl)ncnc3c2c2c1CCC2	-	-	-	-	-	-	.	.	.	.	.
Nc1cccc(C(=O)Nc2ccccc2Cl)c1	-	-	-	-	-	-	.	.	.	.	.
CC1SC(c2ccc(Cl)cc2)NC1=O (configuration not stated)	-	-	-	-	-	-	.	.	.	.	.
O=C(NNC(=O)c1ccccc1Cl)c1ccncc1	-	-	-	-	-	-	.	.	.	.	.
Nc1ccccc1Nc1ccccc1	-	-	-	38.0	-	-	-	-	-	-	24.2
Cc1cc(C)c(C#N)c(N2CCN(Cc3ccccc3)CC2)n1	-	-	-	77.6	-	-	-	-	-	-	-
COC(=O)c1sc(-c2ccc(C(C)(C)C)cc2)cc1NC(=O)c1ccccc1C(=O)O	-	-	.	63.1	-	.	45.5	-	38.7	12.3	23.6
COC(=O)CSc1nc2ccc(N)cc2s1	-	-	.	45.0	-	-	91.8	67.1	71.2	63.5	84.9
CC1Cc2cc(/C(O)=C3/C(=O)C(=O)N(CCN4CCOCC4)C3c3ccc(C(C)C)cc3)ccc2O1 (configuration not stated)	-	-	.	-	-	.	.	.	.	.	.
COc1cccc(C(=O)NC(=O)Nc2cc(C)[nH]n2)c1	-	-	.	75.6	-	.	-	-	-	-	-
CC1CCC(C(C)C)C(OCC(O)CNC(C)c2ccccc2)C1 (configuration not stated)	-	-	.	43.0	-	-	-	38.5	45.5	42.4	-
COc1ccc(N(CCCN2C(=O)c3cccc4cccc(c34)C2=O)C(=O)c2ccncc2)cc1	-	-	.	42.4	-	-	-	-	-	-	-
CCc1ccc(NC(=O)CN(N=Nc2nonc2C)c2nonc2C)cc1	-	-	.	-	-	-	.	.	.	.	.
Cn1nc(-c2ccc(NCCO)c([N+](=O)[O-])c2)c2ccccc2c1=O	-	-	.	-	-	-	.	.	.	.	.
CC1OC(Nc2ccc(N=Nc3ccccc3)cc2)C(O)C(O)C1O (configuration not stated)	-	-	.	37.7	-	-	-	-	26.8	37.1	-
SMILES	NPY2 pot ag	S1P4 ag	NPY-Y2 antag	NPY-Y1 PAM-ag	S1P4 antag	NPY-Y1 antag	NPY-Y1 pot conf	NPY-Y2 counter	NPY-Y1 ag	NPY-Y2 agonist	CNGC counter
N#Cc1c(-n2cccc2/C=N/O)sc2c1CCCC2	-	-	-	44.3	-	-	-	-	-	-	-
CCC(=O)N1CCN(c2ccccc2NC(=O)c2cccc(C)c2)CC1	-	-	-	-	-	-	.	.	.	.	.
c1ccc(N2CCN(c3ccccc3)C2c2cccs2)cc1	-	-	-	-	-	-	.	.	.	.	.
Cn1cc([N+](=O)[O-])c(C(=O)Nc2ccc(C3CCCCC3)cc2)n1	-	-	.	37.3	-	-	-	-	19.1	16.9	-
CC(=O)Nc1ccc2nc(SCC(=O)O)sc2c1	-	-	-	-	-	-	.	.	.	.	.
O=C(CN1C(=O)NC(c2ccccc2)(c2ccccc2)C1=O)c1c[nH]c2ccccc12	-	-	.	39.6	-	-	-	-	33.7	21.3	29.2
O=C(CSCSCC(=O)Nc1ccc2c(c1)OCO2)Nc1ccc2c(c1)OCO2	-	-	-	46.1	-	-	-	-	-	-	-
O=C(O)/C=C/c1ccc(S(=O)(=O)NCc2ccco2)cc1	-	-	.	64.3	-	-	-	-	-	-	-
O=C(Nc1ccc(F)cc1)C1C2CCC3C(CCC21)C3(Cl)Cl (configuration not stated)	-	-	.	51.6	-	.	-	-	-	-	-
CCOCCOC(=O)COc1ccc(N2C(=O)c3ccccc3C2=O)cc1	-	-	-	44.2	-	-	82.7	54.8	62.8	43.9	80.0
CN(CCC#N)C(=O)Cn1nc(Cc2ccncc2)c2ccccc2c1=O	-	-	-	-	-	-	.	.	.	.	.
Cc1ccc(NC(=O)c2noc3c2CCCCC3)cc1C	-	-	-	49.1	-	-	-	-	-	-	-
CCNc1nc(CN2CCOCC2)nc2sc3c(c12)CCC3	-	-	-	-	-	-	.	.	.	.	.
O=C(O)CC1S/C(=N/N=C/C2CC=CCC2)NC1=O (configuration not stated)	-	-	.	-	-	-	.	.	.	.	.
Cc1ccc2nc(N3CCN(c4ccccc4F)CC3)c(C=O)c(=O)n2c1	-	-	.	-	-	-	.	.	.	.	.
COC(=O)COc1ccc(/C=C2/NC(=O)N(CC(=O)OC)C2=O)cc1	-	-	.	49.1	-	-	117.6	89.8	102.9	89.1	96.4
CCC(CC)C(=O)Nc1c2c(nn1-c1ccc(OC)cc1)CS(=O)C2 (configuration not stated)	-	-	-	40.6	-	-	-	-	-	-	-

Compound activity from PubChem.
